Assay results from different studies.
Compare with care: the assays were run in different laboratories.
Target: Muscarinic acetylcholine receptor M2 (CHRM2, Homo sapiens, UniProt P08172)
Concentration: 10 µM
Residues used in one study (P08172 1-466): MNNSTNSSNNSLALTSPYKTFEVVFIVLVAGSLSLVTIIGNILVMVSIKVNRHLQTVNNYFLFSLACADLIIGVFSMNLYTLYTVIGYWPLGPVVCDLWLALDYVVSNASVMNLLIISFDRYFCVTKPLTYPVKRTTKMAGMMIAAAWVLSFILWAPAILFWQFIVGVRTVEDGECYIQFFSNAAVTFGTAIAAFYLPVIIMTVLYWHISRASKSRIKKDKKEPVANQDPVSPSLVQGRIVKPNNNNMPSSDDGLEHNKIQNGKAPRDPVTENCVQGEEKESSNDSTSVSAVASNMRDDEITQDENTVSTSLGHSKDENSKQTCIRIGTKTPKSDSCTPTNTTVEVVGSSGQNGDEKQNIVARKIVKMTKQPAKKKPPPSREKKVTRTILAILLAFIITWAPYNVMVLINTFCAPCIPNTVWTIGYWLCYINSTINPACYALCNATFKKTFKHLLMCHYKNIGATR

SMILES | observed | method | measurement | value
C[C@H](C(=O)N[C@H]1COc2ccccc2[C@@H]1S(C)(=O)=O)c1ccc(F)cc1 | cell-free assay |  | inhibition | 5%
Nc1ncc(-c2nc(N3CCOCC3)nc(N3CCOCC3)n2)c(C(F)F)n1 | cell-free assay | radioligand | remaining signal | 117%
Cn1cncc1[C@@](O)(COc1ccc(C#N)cc1-c1ccc(OC(F)(F)F)cc1)c1ccc(C#N)cc1 | ligand displacement |  | inhibition | -11.9%
COCc1c(-c2cc3cc(C)cc(OC)c3s2)c2c(N)ncnn2c1CN1CCNC(=O)C1 | ligand displacement | radioligand | inhibition | -1%
CN1CC[C@]2(C)c3cc(OC(=O)Nc4ccccc4)ccc3N(C)[C@H]12 | ligand displacement | radioligand | inhibition | 0%
CC(C)N1CCC[C@H]1CNC(=O)c1cn(C2CCCC2)c(=O)c2c1c1ccccc1n2C | ligand displacement | radioligand | inhibition | 1%
Cc1c(N2CCNCC2)nc2ccc(Br)cc2c1C(=O)NC[C@H](CCC(=O)O)c1ccccc1Cl | ligand displacement |  | inhibition | 13.8%
c1ccc(C(NCCNC(c2ccccc2)c2ccccc2)c2ccccc2)cc1 | cell-free assay |  | inhibition | 45%
Clc1ccc2c(C3CCN(CCc4c[nH]c5ccccc45)CC3)c[nH]c2c1 | ligand displacement | radioligand | inhibition | 15%
CCN(CC)CCCC[C@H](NC(=O)[C@H](CC(C)C)NC(=O)[C@H](C)NC(=O)[C@H](Cc1ccccc1)NC(=O)c1ccc(C(C)(C)C)cc1)C(=O)N[C@@H](CO)C(=O)OC | ligand displacement | radioligand | inhibition | -6%
